Assay results taken from paper PMC3711073 (Angewandte Chemie (International ed. in English), 2012).
Read-outs that look alike come from different tables or passages of the source.

Experiments:
[1] = molecular target: MLL-GACKIX complex (GACKIX domain of CBP/p300) (Mus musculus, UniProt P45481); type: binding
Summary of the method: (§1)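 Test compound added at increasing concentrations to the preformed GACKIX domain complex with either fluorescein-tagged MLL activation-domain peptide or fluorescein-tagged pKID peptide. Displacement was tracked as the change in fluorescence polarization.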

[2] = system: c-Jun-driven gene Cyclin D1; test: Cell-based assay of c-Jun-driven gene Cyclin D1 expression; details: SI Figure 7
[3] = molecular target: GACKIX domain of CBP/p300 (Mus musculus, UniProt P45481); test: Ligand-detected 1D 1H-NMR binding to GACKIX with MLL and KID peptide competition; details: sekikaic acid 15 μM, GACKIX 5 μM, MLL and pKID peptide 15 μM each
Sequence of GACKIX domain of CBP/p300 (P45481 586-665 limits assumed): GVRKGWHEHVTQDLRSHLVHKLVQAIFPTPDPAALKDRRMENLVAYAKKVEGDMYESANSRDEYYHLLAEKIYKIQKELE
Summary of the method: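 Aromatic 1H resonances of the test compound (15 μM) were recorded alone and after adding GACKIX (5 μM). MLL and pKID peptides (15 μM each) were then added singly or together. Resonance positions were compared with the unbound-state spectrum to judge reversal of binding.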

[4] = molecular target: T1, VP2-Med15(107-357) (Saccharomyces cerevisiae, UniProt P19659); test: Competitive FP binding assay of VP2 with Med15; details: specificity
T1 sequence (P19659 107-357): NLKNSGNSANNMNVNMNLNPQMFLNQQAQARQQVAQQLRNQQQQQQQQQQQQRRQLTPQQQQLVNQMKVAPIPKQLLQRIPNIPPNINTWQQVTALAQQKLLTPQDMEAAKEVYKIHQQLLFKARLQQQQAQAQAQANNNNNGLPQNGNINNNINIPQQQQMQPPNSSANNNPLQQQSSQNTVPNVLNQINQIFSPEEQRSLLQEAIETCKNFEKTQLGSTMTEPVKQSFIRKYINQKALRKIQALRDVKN

[5] = molecular target: Fl-KID-GACKIX complex (GACKIX domain of CBP/p300) (Mus musculus, UniProt P45481); test: Fluorescence polarization inhibition of the Fl-KID-GACKIX complex; type: binding
Sequence of Fl-KID-GACKIX complex (GACKIX domain of CBP/p300) (P45481 586-665 limits assumed, one chain of several): as the sequence (P45481 586-665 limits assumed) above
Summary of the method: as §1

Sequence of MLL-GACKIX complex (GACKIX domain of CBP/p300) (P45481 586-665 limits assumed, one chain of several): as the sequence (P45481 586-665 limits assumed) above

IC50 ([1]; read-out: IC50, inhibition of the MLL-GACKIX complex, FP, fluorescein-tagged MLL) [µM]	Reversibility of binding to GACKIX [3]	Inhibition of VP2-Med15(107-357) (in words) [4]	IC50 [5] [µM]	IC50 [1] [µM]	Inhibition of Fl-KID binding to GACKIX (in words) ([5]; competitive FP binding assay)	Inhibition of Fl-MLL binding to GACKIX (in words) ([1]; competitive FP binding assay)	Compound	Effect on expression of c-Jun-driven gene Cyclin D1 in cells [2]
34	reversible	did not significantly inhibit	–	–	–	–	CCCc1cc(OC)cc(O)c1C(=O)Oc1c(OC)cc(CCC)c(C(=O)O)c1O [sekikaic acid]	dose dependent down regulation
–	–	–	25	17	–	–	CCCCCc1c2c(cc(O)c1C(=O)O)OC(=O)c1c(cc(OC)cc1C(=O)CCCC)O2 [lobaric acid]	dose dependent down regulation
–	–	–	–	–	unable to significantly inhibit	unable to significantly inhibit	Cc1cc(OC(=O)c2c(C)cc(O)cc2O)cc(O)c1C(=O)O [lecanoric acid, reference compound]	no effect
